For 6 molecules, Drug metabolism and Retention_time results are on record in ChEMBL document CHEMBL3526048, “In vitro metabolism of rivoglitazone, a novel peroxisome proliferator-activated receptor γ agonist, in rat, monkey, and human liver microsomes and freshly isolated hepatocytes” (Drug Metab Dispos, 2011).

Data set [1] deals with Hepatocyte. In words: Drug level in rat hepatocytes treated with [14C]-rivoglitazone at 30 uM after 3 hrs by radio-HPLC/LC-MS/MS analysis in presence of NADPH-generating system/SAM. The data set is classed as ADME, cell-based.
A short description of data set [2]: Drug level in cynomolgus monkey liver microsomes treated with [14C]-rivoglitazone at 20 uM after 2 hrs by radio-HPLC/LC-MS/MS analysis in presence of NADPH-generating system/SAM. It is filed as ADME, Macaca fascicularis. In short, it runs like this: (§1)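 Pooled male liver microsomes (1 mg/ml protein; rat from 94 Sprague-Dawley, monkey from 8 cynomolgus, human from 23 donors) were incubated with [¹⁴C]rivoglitazone (20 μM). Buffer: 10 mM potassium phosphate (pH 7.4). Cofactors: NADPH-generating system (2 mM NADP⁺, 20 mM G6P, 2 U/ml G6PDH, 10 mM MgCl₂), with or without 2 mM SAM. Incubation 2 h at 37°C with shaking; controls lacked NADPH system and SAM alone. Acetonitrile stop, radio-HPLC plus LC-MS.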
Background: Liver microsomes are a subcellular fraction often used to study metabolism.

Data set [3] relates to Liver microsome. Description: Drug level in human liver microsomes treated with [14C]-rivoglitazone at 20 uM after 2 hrs by radio-HPLC/LC-MS/MS analysis in presence of NADPH-generating system/SAM. It is filed as ADME. In short, it runs like this: as §1
The test system of data set [4] is Liver microsome. Description: Drug level in Sprague-Dawley rat liver microsomes treated with [14C]-rivoglitazone at 20 uM after 2 hrs by radio-HPLC/LC-MS/MS analysis in presence of NADPH-generating system/SAM. It is filed as ADME. In short, it runs like this: as §1
Data set [5] relates to Hepatocyte. In words: Drug level in human hepatocytes treated with [14C]-rivoglitazone at 30 uM after 3 hrs by radio-HPLC/LC-MS/MS analysis in presence of NADPH-generating system/SAM. It is filed as ADME, cell-based.
Data set [6] in a line: Retention time of the compound by LC-MS/MS analysis. It is filed as physicochemical. In short, it runs like this: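 LC-MS/MS used a YMC-Pack ODS-A column (1.5 × 150 mm, 5 μm) at 30°C, 0.1 ml/min. Mobile phase was water and acetonitrile, each with 0.01% TFA. Gradient: 12→60% B over 30 min, →90% B over 5 min, hold 5 min. Detection was UV 220 nm with positive ESI Q-TOF (capillary 3300 V, cone 45 V), collision energy 20 eV and xenon as collision gas.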

Data set [7] has as its system Hepatocyte. In words: Drug level in human hepatocytes treated with [14C]-rivoglitazone at 30 uM after 3 hrs by radio-HPLC/LC-MS/MS analysis in presence of NADPH-generating system and NADPH-generating system/SAM. It is filed as ADME, cell-based.
The next data set addresses T1, Cytochrome P450 1A2 (Homo sapiens, UniProt P05177).
T1 sequence (P05177 whole entry): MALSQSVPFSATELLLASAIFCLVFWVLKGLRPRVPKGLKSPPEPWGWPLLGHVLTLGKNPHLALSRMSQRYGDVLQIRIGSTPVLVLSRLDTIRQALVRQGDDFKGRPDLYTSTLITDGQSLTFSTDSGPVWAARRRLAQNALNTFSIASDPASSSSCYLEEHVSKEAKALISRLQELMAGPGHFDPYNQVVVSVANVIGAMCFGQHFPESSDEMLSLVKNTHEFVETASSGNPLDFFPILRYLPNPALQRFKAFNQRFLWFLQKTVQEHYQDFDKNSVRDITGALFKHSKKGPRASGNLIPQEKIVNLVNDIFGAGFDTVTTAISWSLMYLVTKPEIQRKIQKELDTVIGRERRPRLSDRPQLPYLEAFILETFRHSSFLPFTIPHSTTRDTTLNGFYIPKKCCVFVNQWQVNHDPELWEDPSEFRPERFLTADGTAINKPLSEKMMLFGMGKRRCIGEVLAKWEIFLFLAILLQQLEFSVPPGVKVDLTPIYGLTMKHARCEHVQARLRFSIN
In words: Activity of human CYP1A2 expressed in microsomes isolated from baculovirus infected insect cell assessed as enzyme-mediated compound formation treated with [14C]-rivoglitazone at 20 uM after 2 hrs by radio-HPLC/LC-MS/MS analysis in presence of NADPH-generating system and NADPH-generating system/SAM. The data set is classed as ADME. In short, it runs like this: (§2)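 Baculovirus/insect-cell microsomes expressing single human CYPs, 1 mg/ml protein, with 50 mM potassium phosphate (pH 7.4) or 100 mM Tris-HCl (pH 7.5). NADPH-generating system: 2 mM NADP⁺, 20 mM glucose 6-phosphate, 2 units/ml G6PDH, 10 mM MgCl₂. [¹⁴C]rivoglitazone at 20 μM, 2 h at 37°C with shaking. Control used insect-cell control supersomes. Stopped with acetonitrile; supernatant concentrated under nitrogen; metabolites analysed by radio-HPLC, LC-MS and LC-MS/MS.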

In a further data set the target is T2, Cytochrome P450 2C8 (Homo sapiens, UniProt P10632).
T2 sequence (P10632 whole entry): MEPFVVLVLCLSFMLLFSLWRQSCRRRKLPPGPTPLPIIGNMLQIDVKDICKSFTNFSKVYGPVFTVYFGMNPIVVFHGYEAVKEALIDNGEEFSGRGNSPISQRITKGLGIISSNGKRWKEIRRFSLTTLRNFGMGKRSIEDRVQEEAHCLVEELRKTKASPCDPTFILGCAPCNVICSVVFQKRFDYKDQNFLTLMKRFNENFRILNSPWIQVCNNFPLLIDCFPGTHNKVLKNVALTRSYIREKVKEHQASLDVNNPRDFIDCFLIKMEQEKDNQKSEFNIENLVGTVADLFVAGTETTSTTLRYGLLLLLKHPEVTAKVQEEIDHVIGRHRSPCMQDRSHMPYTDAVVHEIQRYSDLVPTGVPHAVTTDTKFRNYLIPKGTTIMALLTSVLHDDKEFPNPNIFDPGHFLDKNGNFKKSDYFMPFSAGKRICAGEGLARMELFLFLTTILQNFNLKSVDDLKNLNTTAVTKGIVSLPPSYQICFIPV
In words: Activity of human CYP2C8 expressed in microsomes isolated from baculovirus infected insect cell assessed as enzyme-mediated compound formation treated with [14C]-rivoglitazone at 20 uM after 2 hrs by radio-HPLC/LC-MS/MS analysis in presence of NADPH-generating system and NADPH-generating system/SAM. It is filed as ADME. In short, it runs like this: as §2

In data set [8] the test system is Hepatocyte. In words: Drug level in rat hepatocytes treated with [14C]-rivoglitazone at 30 uM after 3 hrs by radio-HPLC/LC-MS/MS analysis in presence of NADPH-generating system and NADPH-generating system/SAM. It is filed as ADME, cell-based.
The test system of data set [9] is Liver microsome. Description: Drug level in Sprague-Dawley rat liver microsomes treated with [14C]-rivoglitazone at 20 uM after 2 hrs by radio-HPLC/LC-MS/MS analysis in presence of NADPH-generating system and NADPH-generating system/SAM. It is filed as ADME. In short, it runs like this:
as §1

For a further data set, the target named is Cytochrome P450 2C19 (Homo sapiens, UniProt P33261). Description: Activity of human CYP2C19 expressed in microsomes isolated from baculovirus infected insect cell assessed as enzyme-mediated compound formation treated with [14C]-rivoglitazone at 20 uM after 2 hrs by radio-HPLC/LC-MS/MS analysis in presence of NADPH-generating system and NADPH-generating system/SAM. It is filed as ADME. In short, it runs like this:
as §2

The next data set deals with Cytochrome P450 3A5 (Homo sapiens, UniProt P20815). In words: Activity of human CYP3A5 expressed in microsomes isolated from baculovirus infected insect cell assessed as enzyme-mediated compound formation treated with [14C]-rivoglitazone at 20 uM after 2 hrs by radio-HPLC/LC-MS/MS analysis in presence of NADPH-generating system and NADPH-generating system/SAM. The data set is classed as ADME. In short, it runs like this: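 cDNA-expressed human CYP3A5 in baculovirus-insect-cell microsomes (1 mg/ml protein) was incubated with [¹⁴C]rivoglitazone (20 μM) in 50 mM potassium phosphate (pH 7.4) or 100 mM Tris-HCl (pH 7.5). NADPH-generating system: 2 mM NADP⁺, 20 mM glucose 6-phosphate, 2 units/ml G6PDH, 10 mM MgCl₂. Incubation ran 2 h at 37°C with shaking; insect-cell control supersomes served as control. Acetonitrile stop, supernatant concentrated, then radio-HPLC, LC-MS and LC-MS/MS.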
Cytochrome P450 3A5, sequence (P20815 whole entry): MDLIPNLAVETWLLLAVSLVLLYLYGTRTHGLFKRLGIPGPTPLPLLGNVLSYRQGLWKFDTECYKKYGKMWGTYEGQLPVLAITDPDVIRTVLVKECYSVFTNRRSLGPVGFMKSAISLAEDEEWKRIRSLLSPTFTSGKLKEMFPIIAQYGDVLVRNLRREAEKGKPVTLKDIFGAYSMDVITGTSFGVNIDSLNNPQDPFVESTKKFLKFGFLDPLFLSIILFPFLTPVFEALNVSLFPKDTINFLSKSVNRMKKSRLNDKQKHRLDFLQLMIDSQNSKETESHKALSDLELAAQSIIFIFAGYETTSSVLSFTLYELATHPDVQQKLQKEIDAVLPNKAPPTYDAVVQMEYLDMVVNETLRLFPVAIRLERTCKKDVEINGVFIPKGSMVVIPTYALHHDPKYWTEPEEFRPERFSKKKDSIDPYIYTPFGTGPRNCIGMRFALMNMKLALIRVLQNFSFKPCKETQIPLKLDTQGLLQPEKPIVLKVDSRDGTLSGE

The test system of data set [10] is Liver microsome. In words: Drug level in human liver microsomes treated with [14C]-rivoglitazone at 20 uM after 2 hrs by radio-HPLC/LC-MS/MS analysis in presence of NADPH-generating system and NADPH-generating system/SAM. The data set is classed as ADME. In short, it runs like this: as §1
Another data set has as its target Cytochrome P450 2D6 (Homo sapiens, UniProt P10635). In words: Activity of human CYP2D6 expressed in microsomes isolated from baculovirus infected insect cell assessed as enzyme-mediated compound formation treated with [14C]-rivoglitazone at 20 uM after 2 hrs by radio-HPLC/LC-MS/MS analysis in presence of NADPH-generating system and NADPH-generating system/SAM. The data set is classed as ADME.

In data set [11] the test system is Hepatocyte (Macaca fascicularis). In words: Drug level in monkey hepatocytes treated with [14C]-rivoglitazone at 30 uM after 3 hrs by radio-HPLC/LC-MS/MS analysis in presence of NADPH-generating system and NADPH-generating system/SAM. The conditions noted are these: cynomolgus monkey.
A further data set deals with Cytochrome P450 3A4 (Homo sapiens, UniProt P08684). Description: Activity of human CYP3A4 expressed in microsomes isolated from baculovirus infected insect cell assessed as enzyme-mediated compound formation treated with [14C]-rivoglitazone at 20 uM after 2 hrs by radio-HPLC/LC-MS/MS analysis in presence of NADPH-generating system and NADPH-generating system/SAM. The data set is classed as ADME.
Cytochrome P450 3A4, sequence (P08684 whole entry): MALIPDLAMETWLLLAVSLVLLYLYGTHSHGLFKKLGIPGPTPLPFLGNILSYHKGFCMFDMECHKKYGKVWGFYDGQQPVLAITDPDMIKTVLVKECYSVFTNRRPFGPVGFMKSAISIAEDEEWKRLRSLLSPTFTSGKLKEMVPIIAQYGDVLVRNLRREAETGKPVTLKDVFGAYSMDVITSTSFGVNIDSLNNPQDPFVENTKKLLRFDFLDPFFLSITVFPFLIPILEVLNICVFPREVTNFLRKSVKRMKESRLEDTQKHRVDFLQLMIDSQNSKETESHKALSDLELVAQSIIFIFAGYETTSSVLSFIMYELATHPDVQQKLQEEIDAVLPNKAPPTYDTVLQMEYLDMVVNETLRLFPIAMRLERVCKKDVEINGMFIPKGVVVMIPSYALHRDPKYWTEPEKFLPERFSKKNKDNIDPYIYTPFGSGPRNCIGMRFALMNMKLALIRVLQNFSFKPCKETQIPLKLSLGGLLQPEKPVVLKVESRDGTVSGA

Another data set concerns the target Cytochrome P450 2C9 (Homo sapiens, UniProt P11712). Description: Activity of human CYP2C9 expressed in microsomes isolated from baculovirus infected insect cell assessed as enzyme-mediated compound formation treated with [14C]-rivoglitazone at 20 uM after 2 hrs by radio-HPLC/LC-MS/MS analysis in presence of NADPH-generating system and NADPH-generating system/SAM. It is filed as ADME.

Data set [12] in a line: Drug level in cynomolgus monkey liver microsomes treated with [14C]-rivoglitazone at 20 uM after 2 hrs by radio-HPLC/LC-MS/MS analysis in presence of NADPH-generating system and NADPH-generating system/SAM. It is filed as ADME, Macaca fascicularis. An outline of the steps: as §1

Cytochrome P450 2C19, sequence (P33261 whole entry): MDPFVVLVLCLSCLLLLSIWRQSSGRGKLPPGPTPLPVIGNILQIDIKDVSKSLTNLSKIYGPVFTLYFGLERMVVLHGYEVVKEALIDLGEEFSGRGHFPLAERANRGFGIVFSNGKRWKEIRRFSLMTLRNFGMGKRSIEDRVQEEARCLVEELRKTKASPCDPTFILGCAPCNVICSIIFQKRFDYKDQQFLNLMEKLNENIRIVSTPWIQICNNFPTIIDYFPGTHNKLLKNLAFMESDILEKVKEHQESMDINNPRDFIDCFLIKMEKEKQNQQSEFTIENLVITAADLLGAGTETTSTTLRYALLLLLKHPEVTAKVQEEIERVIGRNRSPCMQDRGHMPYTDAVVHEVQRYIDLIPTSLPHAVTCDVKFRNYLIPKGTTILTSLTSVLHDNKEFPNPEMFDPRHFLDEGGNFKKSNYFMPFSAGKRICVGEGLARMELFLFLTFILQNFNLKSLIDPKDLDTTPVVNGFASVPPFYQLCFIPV
Cytochrome P450 2C9, sequence (P11712 whole entry): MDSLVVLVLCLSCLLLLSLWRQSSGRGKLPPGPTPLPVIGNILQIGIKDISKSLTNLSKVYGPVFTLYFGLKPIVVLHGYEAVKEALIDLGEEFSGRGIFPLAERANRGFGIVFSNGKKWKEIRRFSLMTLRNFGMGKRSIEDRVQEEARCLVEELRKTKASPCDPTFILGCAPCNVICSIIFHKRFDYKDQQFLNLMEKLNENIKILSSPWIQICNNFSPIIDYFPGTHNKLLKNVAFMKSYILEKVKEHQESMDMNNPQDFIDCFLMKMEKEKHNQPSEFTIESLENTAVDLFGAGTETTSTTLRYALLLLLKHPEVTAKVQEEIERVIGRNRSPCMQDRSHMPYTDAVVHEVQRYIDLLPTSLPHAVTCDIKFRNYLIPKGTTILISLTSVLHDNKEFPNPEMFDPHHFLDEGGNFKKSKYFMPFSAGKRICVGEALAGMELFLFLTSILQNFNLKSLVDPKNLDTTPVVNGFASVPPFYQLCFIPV
Cytochrome P450 2D6, sequence (P10635 whole entry): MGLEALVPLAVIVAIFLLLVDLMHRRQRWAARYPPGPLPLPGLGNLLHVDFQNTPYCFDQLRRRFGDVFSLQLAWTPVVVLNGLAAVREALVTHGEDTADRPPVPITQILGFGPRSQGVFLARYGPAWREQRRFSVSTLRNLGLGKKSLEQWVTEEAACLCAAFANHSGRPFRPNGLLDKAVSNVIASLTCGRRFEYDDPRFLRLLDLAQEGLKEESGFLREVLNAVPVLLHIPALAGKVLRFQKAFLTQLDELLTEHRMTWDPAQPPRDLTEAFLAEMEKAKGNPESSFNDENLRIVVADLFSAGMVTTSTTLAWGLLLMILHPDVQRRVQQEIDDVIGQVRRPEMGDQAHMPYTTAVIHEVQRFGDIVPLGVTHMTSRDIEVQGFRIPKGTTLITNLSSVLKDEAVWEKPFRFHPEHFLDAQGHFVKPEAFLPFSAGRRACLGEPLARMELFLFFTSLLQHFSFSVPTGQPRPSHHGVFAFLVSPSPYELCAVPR

On to `COc1ccc2nc(COc3ccc(CC(C(N)=O)[S+](C)[O-])cc3)n(C)c2c1` (configuration not stated), for which the Drug metabolism result (in the data set with Hepatocyte [1]; in data set [2]; with Liver microsome [3]; in the data set with Liver microsome [4]; in the data set on Hepatocyte [5]) was “metabolite_detected” each time. Also, the Retention_time in data set [6] is 16.1 min.

On to `COc1ccc2nc(COc3ccc(CC(C(N)=O)S(C)(=O)=O)cc3)n(C)c2c1` (configuration not stated), for which the Drug metabolism entry (with Hepatocyte [1]; in data set [2]; in the data set on Liver microsome [3]; with Liver microsome [4]; in the data set with Hepatocyte [5]) was “metabolite_detected” in each case. The Retention_time in data set [6] turned out to be 18.1 min.

`Cn1c(COc2ccc(CC3SC(=O)NC3=O)cc2)nc2ccc(O)cc21` (configuration not stated): the Drug metabolism entry in the data set on Hepatocyte [7], at Cytochrome P450 1A2, on Cytochrome P450 2C8, in the data set with Hepatocyte [8], in the data set on Liver microsome [9] and at Cytochrome P450 2C19 was “metabolite_detected” each time. For the same molecule, the Drug metabolism entry (on Cytochrome P450 3A5; with Liver microsome [10]; on Cytochrome P450 2D6; in [11]; on Cytochrome P450 3A4; at Cytochrome P450 2C9) was “metabolite_detected” in each case. In addition, the Drug metabolism entry in [12] is “metabolite_detected”. In data set [6], the Retention_time is 19.2 min.

Take `COc1ccc2nc(COc3ccc(CC(O)C(N)=O)cc3)n(C)c2c1` (configuration not stated): the Drug metabolism entry at Cytochrome P450 1A2, on Cytochrome P450 2C8, with Liver microsome [9], on Cytochrome P450 2C19, at Cytochrome P450 3A5 and in the data set on Liver microsome [10] was “metabolite_detected” each time. In addition, the Drug metabolism entry (at Cytochrome P450 2D6; at Cytochrome P450 3A4; on Cytochrome P450 2C9; in data set [12]) was “metabolite_detected” each time. In data set [6], this molecule gave a Retention_time of 16.3 min.

Turning to `COc1ccc2nc(COc3ccc(CC4(O)SC(=O)NC4=O)cc3)n(C)c2c1` (configuration not stated), the Drug metabolism entry in the data set with Hepatocyte [7], at Cytochrome P450 1A2, on Cytochrome P450 2C8, in the data set with Hepatocyte [8], in the data set on Liver microsome [9] and at Cytochrome P450 2C19 was “metabolite_detected” in each case. For the same molecule, the Drug metabolism entry (on Cytochrome P450 3A5; with Liver microsome [10]; at Cytochrome P450 2D6; in [11]; at Cytochrome P450 3A4; on Cytochrome P450 2C9) was “metabolite_detected” in each case. Further, the Drug metabolism result in data set [12] is on record as “metabolite_detected”. The Retention_time in [6] is listed as 21.5 min.

Consider `COc1ccc2nc(COc3ccc(CC(S)C(N)=O)cc3)n(C)c2c1` (configuration not stated), for which the Drug metabolism result on Cytochrome P450 1A2, on Cytochrome P450 2C8, with Liver microsome [9], at Cytochrome P450 2C19, on Cytochrome P450 3A5 and in the data set on Liver microsome [10] was “metabolite_detected” in each case. Also, the Drug metabolism entry (at Cytochrome P450 2D6; at Cytochrome P450 3A4; on Cytochrome P450 2C9; in data set [12]) was “metabolite_detected” in each case. This molecule also yielded a Retention_time in data set [6] of 20.2 min.
